From PubChem
An excerpt weighted towards active compounds, which were near 2.2% of everything screened.
E-selectin induc: E-selectin induction on HUVECs | HUVEC E-selectin immunofluorescence imaging; normalized: neutral wells 0, TNF-alpha wells 100 | 260,000 tested, 0.37% active | activation, % at 7.58 µM | P16581;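 active = mean E-selectin-positive cell signal at least 10% of the positive control, reached in at least 60% of replicates, without over 20% cell loss; inconclusive = no rule given, readout overlaps actives, possibly toxicity-flagged; inactive = the rest, including those meeting only one limit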
Target sequence (P16581 whole entry, looked up): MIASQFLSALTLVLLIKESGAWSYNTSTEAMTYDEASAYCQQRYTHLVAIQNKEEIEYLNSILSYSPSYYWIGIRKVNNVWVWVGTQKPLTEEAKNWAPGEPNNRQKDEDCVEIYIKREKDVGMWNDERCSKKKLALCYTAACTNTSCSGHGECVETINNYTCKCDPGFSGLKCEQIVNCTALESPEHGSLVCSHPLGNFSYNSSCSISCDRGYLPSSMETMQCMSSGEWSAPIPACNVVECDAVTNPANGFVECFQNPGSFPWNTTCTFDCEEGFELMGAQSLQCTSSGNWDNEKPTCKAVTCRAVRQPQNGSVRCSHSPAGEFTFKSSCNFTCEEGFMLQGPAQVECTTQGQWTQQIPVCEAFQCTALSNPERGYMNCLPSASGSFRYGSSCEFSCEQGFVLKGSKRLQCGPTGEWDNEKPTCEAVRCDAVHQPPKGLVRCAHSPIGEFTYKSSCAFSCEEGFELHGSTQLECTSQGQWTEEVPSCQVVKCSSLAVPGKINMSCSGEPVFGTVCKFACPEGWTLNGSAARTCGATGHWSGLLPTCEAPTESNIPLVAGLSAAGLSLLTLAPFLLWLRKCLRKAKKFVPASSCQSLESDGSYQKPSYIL
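Test system: HUVEC | Signal: Immunofluorescence imaging | Read-out: Percent E-selectin-positive cells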
DENV2 CPE: protects cells from dengue virus 2 cytopathic effect; 350,000 tested, 1.7% active; DENV2-infected cells, cytopathic effect rescue, plate reader; AID 651640; CPE inhibition, % at 9.99 µM; in the data active = CPE inhibition above about 20%, passing the limit was not always enough; inconclusive = no clear call, values can overlap the other calls; tested in BHK-21 cells;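 note: 0% = median of neutral control wells and 100% = median of positive control wells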
C2C12 statin: suppressors of simvastatin-induced myotoxicity in C2C12 myotubes. ATP luminescence, 48 h; scaled: DMSO 0, geranylgeraniol control 100. rescue of ATP level, % at 7.49 µM. 330,000 tested, 0.78% active;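 active = mean ATP rescue above about 67%, or every replicate alone reaching that limit, limit read from the data, passing the limit was not always enough; inconclusive = no clear call, values can overlap the other calls; inactive = mean under the limit and some replicate under it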;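 note: myotubes were challenged with 10 µM simvastatin during compound exposure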
* marks the source's active call; other numbers are inactive results; ? = inconclusive; . = no result given; ! = not active in a repeat.

SMILES	E-selectin induc	DENV2 CPE	C2C12 statin
COc1cccc(C(C(=O)NC(C)(C)C)N(Cc2ccc(C)cc2)C(=O)CCC(=O)Nc2cc(C)on2)c1OC (configuration not stated)	.	7	4
C[C@H]1CN([C@@H](C)CO)C(=O)c2cc(NC(=O)C3CC3)ccc2O[C@H]1CN(C)Cc1ccc(C(F)(F)F)cc1	0	27*	-28
C[C@H]1CN([C@@H](C)CO)C(=O)c2cc(NC(=O)CCCCCC(=O)Nc3ccccc3N)ccc2O[C@H]1CN(C)C(=O)Nc1ccccc1	0	-3	.
CCC(=O)N(C)C[C@@H]1Oc2ncc(Br)cc2C(=O)N([C@H](C)CO)C[C@H]1C	0	29*!	6
COc1ccc(S(=O)(=O)Nc2cccc3c2O[C@H](CN(C)C)[C@@H](C)CN([C@H](C)CO)C3=O)cc1	0	12	127*!
C[C@@H]1CN([C@H](C)CO)C(=O)c2cccc(N(C)C)c2O[C@H]1CN(C)C(=O)NC1CCCCC1	0	-7	15
O=C(c1ccc(F)cc1)N1CCC(N2CCCCCC2)CC1	-1	.	145*
COc1ccccc1-c1nnc(NC(=O)c2ccc(S(=O)(=O)N3CCCC3)cc2)o1	0	3	-10
CC=Cc1ccc2n(c1=O)C[C@@H]1[C@@H](CO)[C@H](C(=O)NCCC)N(C(=O)c3cccnc3)[C@H]21 (mixture of isomers)	0	4	.
CSc1ccc(/C=N/NC(=O)c2ccc3nc[nH]c3c2)cc1	40*	-13	-4
N#C[C@@H]1[C@H](c2ccc(C3=CCCCC3)cc2)[C@H](CO)N1C(=O)Nc1ccccc1F	0	10	5
C[C@H](CO)N1C[C@H](C)[C@@H](CN(C)C(=O)Cc2ccccc2)OCCCC[C@H](C)Oc2ccc(NC(=O)Nc3cccc4ccccc34)cc2C1=O	0	24*	.
Cc1ccc(S(=O)(=O)N(C)C[C@H]2OCCCC[C@H](C)Oc3ccc(NC(=O)Nc4ccc(C(F)(F)F)cc4)cc3C(=O)N([C@H](C)CO)C[C@@H]2C)cc1	.	55*	.
O=C(Nc1ccc2c(c1)OCO2)N[C@@H]1CC[C@H](CCNC(=O)C2CCC2)O[C@@H]1CO	-1	32*	5
CCCCCC(=O)N/N=C/c1ccc([N+](=O)[O-])o1	.	-10	.
COc1ccccc1-c1ccc2c(c1)O[C@@H](CN(C)C(=O)c1cccnc1)[C@H](C)CN([C@H](C)CO)S2(=O)=O	0	-6	0
O=C(C1CC1)N1[C@@H](CO)[C@@H]2c3ccccc3NC[C@@H]21	0	95*	3
Cc1cccc(C)c1NC(=O)CCCN1C(=O)C(c2ccccc2)Oc2cccnc21 (configuration not stated)	.	?	12
COc1ccc(NC(=O)Nc2ccc3c(c2)C(=O)N([C@@H](C)CO)C[C@@H](C)[C@@H](CN(C)S(C)(=O)=O)O3)cc1	0	-9	-13
CCCNC(=O)N[C@@H]1CC[C@H](CCn2cc(C3CC3)nn2)O[C@H]1CO	0	8	-1
C[C@@H]1CN([C@@H](C)CO)C(=O)c2cc(NC(=O)Nc3ccc(C(F)(F)F)cc3)ccc2O[C@@H]1CN(C)Cc1ccc(C(F)(F)F)cc1	1	-23	-85
CC1(c2nnc(Cc3ccccc3)o2)CC(c2ccc(Br)cc2)=NO1 (configuration not stated)	0	.	-2
COc1ccc(S(=O)(=O)Nc2ccc3c(c2)C(=O)N([C@H](C)CO)C[C@@H](C)[C@H](CN(C)S(=O)(=O)c2ccccc2)O3)cc1	1	-2	-4
FC(F)(F)c1nc2ccccc2n1CCNc1nc(CN2CCCCC2)cs1	0	30*	63
O=C(O)CN1C2=NCCCN2c2ccccc21	.	1	.
SMILES	E-selectin induc	DENV2 CPE	C2C12 statin
C=CCn1c(=O)[nH]c(=O)c2c(N)c(C(=O)c3ccc(OC)cc3)sc21	0	.	135*
CS(=O)(=O)Nc1ccc2c(c1)[C@H]1C[C@H](CC(=O)NCc3ccccc3F)O[C@@H](CO)[C@H]1O2	0	-1	-5
CC(C)C#Cc1cnc2c(c1)C(=O)N([C@H](C)CO)C[C@H](C)[C@@H](CN(C)C(=O)c1ccccc1F)O2	0	0	2
O=C(Nc1ccccc1)N1CCCCN2[C@@H](CO)[C@@H](c3ccc(Br)cc3)[C@@H]2C1	0	33*	-27
CC1CCCCC1NC(=O)CCNC(=O)N1CC(=O)Nc2ccccc21 (configuration not stated)	.	0	119*
COCc1cn(CC[C@H]2CC[C@H](NC(=O)Nc3ccccc3)[C@H](CO)O2)nn1	1	0	3
Cc1noc(C)c1S(=O)(=O)Nc1ccc2c(c1)C(=O)N([C@@H](C)CO)C[C@H](C)[C@@H](CN(C)C(=O)NC(C)C)OCCCC[C@@H](C)O2	.	1	.
CC(C)NC(=O)N(C)C[C@H]1OCCCC[C@@H](C)Oc2ccc(NC(=O)Nc3ccc(F)cc3)cc2C(=O)N([C@H](C)CO)C[C@@H]1C	1	1	.
C[C@H](CO)N1C[C@H](C)[C@H](CN(C)CC2CC2)Oc2cc(C#Cc3cccnc3)ccc2S1(=O)=O	1	.	-13
O=C(N[C@@H]1CC[C@@H](CCNS(=O)(=O)Cc2ccccc2)O[C@@H]1CO)c1cnccn1	0	-5	-1
Cc1cc(C)nc(SCc2nnc(SCC(=O)Nc3nc(-c4ccccc4)cs3)n2C)n1	.	.	13
C[C@H](NC(=O)C[C@H]1C[C@H]2c3cc(N(C)C)ccc3O[C@H]2[C@@H](CO)O1)c1ccccc1	0	0	-4
COc1ccc(S(=O)(=O)Nc2ccc3c(c2)C(=O)N([C@@H](C)CO)C[C@@H](C)[C@H](CN(C)C(=O)Nc2ccc(C(F)(F)F)cc2)O3)cc1	8	-3	.
Cn1cnc(Sc2ncnc3nc[nH]c23)c1[N+](=O)[O-]	.	-1	0
C[C@@H]1CN([C@H](C)CO)C(=O)c2cc(C3=CCCCC3)cnc2O[C@@H]1CN(C)C(=O)C1CCOCC1	0	-6	28
CC(=O)c1ccc(C(=O)Nc2ccc3c(c2)C(=O)NC3=O)cc1	0	-6	7
COCCc1nnc(NC(=O)Cc2ccccc2)s1	.	.	89*
O=C(C1CCOCC1)N1CC(=O)N2[C@H](C1)[C@H](c1ccc(-c3ccccc3F)cc1)[C@@H]2CO	0	21*	.
CCC(C)Sc1ccc([C@@H]2[C@@H]3C(=O)N(CC)C(=O)[C@@H]3[C@]3(C(=O)OC)CCCCN23)cc1OC (some centres not stated)	0	-14	138*
COc1ccc(S(=O)(=O)Nc2ccc3c(c2)C(=O)N([C@@H](C)CO)C[C@@H](C)[C@@H](CN(C)C(=O)Nc2ccc(C(F)(F)F)cc2)O3)cc1	-3	-7	.
O=S(=O)(O)c1cc(O)c(N=Nc2ccc(O)cc2O)c2ccccc12	65*	1	-3
O=C(C[C@H]1CC[C@@H](NC(=O)c2ccc3c(c2)OCO3)[C@H](CO)O1)NCc1ccc(F)cc1	1	3	8
Cc1cccnc1NC(=O)c1ccc(S(=O)(=O)N2CCC(C)CC2)cc1	.	5	11
COCC(=O)Nc1ccc2c(c1)[C@H]1C[C@H](CC(=O)NCc3ccc(OC)cc3)O[C@H](CO)[C@H]1O2	1	18	-4
C[C@@H]1CCCCO[C@@H](CN(C)Cc2ccccc2)[C@H](C)CN([C@@H](C)CO)C(=O)c2cc(NC(=O)Nc3cccc4ccccc34)ccc2O1	.	-26	.
C[C@H]1CN([C@@H](C)CO)C(=O)c2cc(NC(=O)CCCCCC(=O)Nc3ccccc3N)ccc2O[C@H]1CN(C)Cc1ccc(-c2ccccc2)cc1	0	.	.
C[C@H](CO)N1C[C@H](C)[C@H](CN(C)C(=O)Nc2ccccc2)Oc2ccc(NC(=O)CCCCCC(=O)Nc3ccccc3N)cc2C1=O	0	52*	.
